According to PMC4636097 (Drug Design, Development and Therapy, 2015):

Experiments:
[1] = tested on: pooled HIMs (human intestinal microsomes); test: Kinetics of OMT metabolism; assay type: in vitro ADME; conditions: pooled HIM, formation of MT, biphasic metabolism equation
[2] = target: cDNA-expressed human CYP3A4 (Homo sapiens, UniProt P08684); test: Metabolism of OMT in recombinant human CYP enzymes: CYP3A4; assay type: in vitro ADME; conditions: OMT 50 μM, 0.08 mg/mL enzyme, NADPH-regenerating system, 37°C, 1.5 hours
HLMs [3] = test: Effects of different oxygen contents on the metabolism of OMT in HLMs; assay type: in vitro ADME, human; conditions: OMT 50 μM, enzyme inactivated in boiled water for 2 h, ventilation for 30 s
[4] = oral administration; cited from earlier work
[5] = tested on: other cDNA-expressed CYP enzymes (CYP1A1, CYP1A2, CYP1B1, CYP2A6, CYP2B6, CYP2C8, CYP2C19, CYP2D6, CYP2E1, CYP3A5); test: Metabolism of OMT in recombinant human CYP enzymes: other isoforms; assay type: in vitro ADME; conditions: OMT 50 μM, 0.08 mg/mL enzyme, NADPH-regenerating system, 37°C, 1.5 hours
HLMs [6] = test: Identification of OMT metabolite in HLMs; assay type: in vitro ADME, human; conditions: HLMs and NADPH, 37°C, 1.5 hours; metabolite identified as MT
In short: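 Test compound at 50, 100 or 200 μM with pooled human liver microsomes (0.1 mg/mL) in 50 mM KPI pH 7.4 and a glucose-6-phosphate/MgCl2/G6P dehydrogenase system, started with NADP. Controls lacked NADP. Run at 37°C for 1.5 h with shaking, then CH2Cl2 extraction. UPLC and Q-TOF MS (positive ESI); metabolite assigned by chromatographic behaviour and MS fragmentation. Triplicate.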

[7] = tested on: pooled HLMs (human liver microsomes); test: Kinetics of OMT metabolism; assay type: in vitro ADME; conditions: pooled HLM, formation of MT, biphasic metabolism equation

Sequence of cDNA-expressed human CYP3A4 (P08684 whole entry): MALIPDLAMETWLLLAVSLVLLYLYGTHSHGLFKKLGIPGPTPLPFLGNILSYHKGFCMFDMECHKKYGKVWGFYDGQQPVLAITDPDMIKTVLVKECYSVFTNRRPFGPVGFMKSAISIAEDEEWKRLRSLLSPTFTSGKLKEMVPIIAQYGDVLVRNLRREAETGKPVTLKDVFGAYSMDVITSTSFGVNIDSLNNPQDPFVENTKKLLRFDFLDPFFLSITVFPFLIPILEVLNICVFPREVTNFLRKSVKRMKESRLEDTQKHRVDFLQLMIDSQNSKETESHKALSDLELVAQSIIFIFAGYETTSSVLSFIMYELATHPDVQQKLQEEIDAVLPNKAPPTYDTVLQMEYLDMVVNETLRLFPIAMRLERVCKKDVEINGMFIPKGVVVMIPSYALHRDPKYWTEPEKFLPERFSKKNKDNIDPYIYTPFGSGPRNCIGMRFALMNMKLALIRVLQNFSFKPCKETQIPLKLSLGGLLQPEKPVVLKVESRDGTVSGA

O=C1CCC[C@@H]2[C@H]3CCC[N+]4([O-])CCC[C@@H](CN12)[C@@H]34 (stereo partly shown) [OMT, Oxymatrine]
Vmax [1]: 0.46 ± 0.05 nmol/min/mg | formation of MT by CYP3A4 [2]: contributed greatly to the formation of MT | metabolites in the inactivated enzyme test (HLMs [3]): no metabolites were observed | oral absolute bioavailability [4]: 6.79% | formation of MT by other cDNA-expressed CYP enzymes [5]: only a small amount of MT could be detected | metabolites found in HLMs (HLMs [6]): only one metabolite was found in HLMs | Vmax [7]: 1.49 ± 0.24 nmol/min/mg
